According to ChEMBL document CHEMBL4138311, “Antitumorigenic Properties of Omega-3 Endocannabinoid Epoxides” (J Med Chem, 2018):
Active and inactive are the calls of the source. The rule behind the calls is not given here.

Key:
[1] = test system: 143B; experiment: Induction of apoptosis in human 143B cells at 12.5 by Annexin V-FITC/propidium iodide double staining based flow cytometry relative to control; format: functional
[2] = test system: MG-63; experiment: Induction of apoptosis in human MG63 cells at 12.5 by Annexin V-FITC/propidium iodide double staining based flow cytometry relative to control; format: functional
[3] = test system: HOS; experiment: Induction of apoptosis in human HOS cells at 12.5 by Annexin V-FITC/propidium iodide double staining based flow cytometry relative to control; format: functional
[4] = target: T1, Fatty-acid amide hydrolase 1 (Sus scrofa, UniProt Q9TUI8); experiment: Drug metabolism in pig forebrain membranes assessed as FAAH-mediated 10,11-EDP formation by measuring hydrolysis rate per mg protein at 20 uM after 40 mins by LC-MS/MS analysis; format: ADME, cell membranes, Membrane
T1 sequence (Q9TUI8 whole entry): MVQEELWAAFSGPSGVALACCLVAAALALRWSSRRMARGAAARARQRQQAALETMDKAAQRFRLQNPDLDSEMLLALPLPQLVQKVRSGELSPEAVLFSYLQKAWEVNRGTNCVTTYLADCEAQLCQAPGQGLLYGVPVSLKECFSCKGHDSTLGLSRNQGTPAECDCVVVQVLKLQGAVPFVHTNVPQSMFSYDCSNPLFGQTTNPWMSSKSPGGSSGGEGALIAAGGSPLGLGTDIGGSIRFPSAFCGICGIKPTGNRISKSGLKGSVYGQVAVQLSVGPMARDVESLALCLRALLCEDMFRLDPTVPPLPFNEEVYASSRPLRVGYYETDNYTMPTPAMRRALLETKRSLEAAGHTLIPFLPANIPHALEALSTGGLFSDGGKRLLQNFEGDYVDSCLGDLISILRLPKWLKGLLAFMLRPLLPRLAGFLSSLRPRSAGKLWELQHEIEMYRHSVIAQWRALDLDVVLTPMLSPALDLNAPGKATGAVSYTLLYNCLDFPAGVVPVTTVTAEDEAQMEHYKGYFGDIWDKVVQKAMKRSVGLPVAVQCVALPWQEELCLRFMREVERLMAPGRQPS
How it was run: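 Each 0.5 mL reaction held 5 µg membrane protein in the same buffer with 20 µM amide. Reactions were stopped at 40 min with methanol containing 1 mM PMSF and centrifuged. The supernatant was run on C18 LC-MS/MS, negative ESI, MRM for 10,11-EDP (m/z 343.0).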

[5] = test system: 143B; experiment: Cell cycle arrest in human 143B cells assessed as accumulation at G1 phase after 24 hrs by propidium iodide-staining based flow cytometry (reference value: 56.2 +/- 2.7%); format: functional
[6] = test system: 143B; experiment: Cell cycle arrest in human 143B cells assessed as accumulation at S phase after 24 hrs by propidium iodide-staining based flow cytometry (reference value: 26.6 +/- 0.4%); format: functional
[7] = test system: 143B; experiment: Cell cycle arrest in human 143B cells assessed as accumulation at G2 phase after 24 hrs by propidium iodide-staining based flow cytometry (reference value: 17.2 +/- 2.3%); format: functional
[8] = test system: HOS; experiment: Cell cycle arrest in human HOS cells assessed as accumulation at G1 phase after 24 hrs by propidium iodide-staining based flow cytometry (reference value: 47.8 +/- 0.7%); format: functional
[9] = test system: HOS; experiment: Cell cycle arrest in human HOS cells assessed as accumulation at S phase after 24 hrs by propidium iodide-staining based flow cytometry (reference value: 37.1 +/- 1.6%); format: functional
[10] = test system: HOS; experiment: Cell cycle arrest in human HOS cells assessed as accumulation at G2 phase after 24 hrs by propidium iodide-staining based flow cytometry (reference value: 15.1 +/- 0.97%); format: functional
[11] = test system: MG-63; experiment: Cell cycle arrest in human MG63 cells assessed as accumulation at G1 phase after 24 hrs by propidium iodide-staining based flow cytometry (reference value: 62.9 +/- 1.8%); format: functional
[12] = test system: MG-63; experiment: Cell cycle arrest in human MG63 cells assessed as accumulation at S phase after 24 hrs by propidium iodide-staining based flow cytometry (reference value: 20.2 +/- 1.8%); format: functional
[13] = test system: MG-63; experiment: Cell cycle arrest in human MG63 cells assessed as accumulation at G2 phase after 24 hrs by propidium iodide-staining based flow cytometry (reference value: 16.9 +/- 0.01%); format: functional
[14] = test system: HUVEC; experiment: Anti-angiogenic activity in HUVEC assessed as inhibition of tube formation at 0.5 to 1 uM after 5 hrs by fluorescent microscopy based matrigel assay; format: functional, cell-based; settings: Homo sapiens
How it was run: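 HUVEC at passage 2 were grown to 80% confluency, and 15,000 cells were plated on Matrigel pre-set 1 h at 37 °C. Cells got vehicle, 0.5 or 1 μM compound, with no-matrix and vinblastine controls, in duplicate wells for 5 h at 37 °C. After washing, cells were stained 30 min at 37 °C. Fluorescence images were scored for tube formation with an angiogenesis analyzer.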

[15] = test system: HUVEC; experiment: Cytotoxicity against HUVEC assessed as reduction in cell viability at 1 uM after 24 hrs by cell-titer blue assay; format: cell-based; settings: human
[16] = test system: 143B; experiment: Cytotoxicity against human 143B cells assessed as reduction in cell viability at 12.5 uM after 24 hrs by cell-titer blue assay; format: functional, cell-based
[17] = test system: 143B; experiment: Cytotoxicity against human 143B cells assessed as reduction in cell viability at 25 uM after 24 hrs by cell-titer blue assay; format: functional, cell-based
[18] = test system: 143B; experiment: Antimigratory activity in human 143B cells at 5 uM measured after 10 hrs by wound-healing assay; format: functional, cell-based
How it was run: (§1)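 A confluent monolayer of HOS, 143B or MG63 cells (DMEM, 10% FBS) was scratched with a pipette tip, then given fresh medium with 5 μM compound or vehicle at 37 °C, 5% CO₂. Images were taken every 2 h and wound area normalized to 100% at 0 h. Results are the ratio of wound remaining, treated to control, at 6 and 10 h.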

[19] = test system: 143B; experiment: Antimigratory activity in human 143B cells at 5 uM measured after 10 hrs in presence of CB1 receptor antagonist rimonabant by wound-healing assay; format: functional, cell-based
[20] = target: Cannabinoid receptor 1 (Homo sapiens, UniProt P21554); experiment: Agonist activity at N-terminal FLAG-tagged human CB1 receptor transfected in human HTLA cells assessed as induction of beta-arrestin-recruitment after 8 to 14 hrs by bright-glo luminescence based assay; format: functional, cell-based
How it was run: (§2)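 HTLA cells (DMEM, 10% FBS, puromycin 2 μg/mL, hygromycin B 100 μg/mL) were seeded at 20,000 per well on poly-L-lysine and transfected after 18–24 h with CNR1 or CNR2 Tango plasmid, 0.1 μg/well. After 36–48 h they were starved 4 h in 1% dialyzed FBS, or 30 min with 1 μM AUDA for epoxides. Log-dose compound was added for 8–14 h, then Bright-Glo luminescence read. RLU was normalized to % receptor response and fitted to a dose-response curve.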

[21] = target: Cannabinoid receptor 2 (Homo sapiens, UniProt P34972); experiment: Agonist activity at N-terminal FLAG-tagged human CB2 receptor transfected in human HTLA cells assessed as induction of beta-arrestin-recruitment after 8 to 14 hrs by bright-glo luminescence based assay; format: functional, cell-based; how it was run: as §2
[22] = test system: 143B; experiment: Induction of apoptosis in human 143B cells at 12.5 in presence of rimonabant by Annexin V-FITC/propidium iodide double staining based flow cytometry relative to control; format: functional
[23] = test system: 143B; experiment: Induction of apoptosis in human 143B cells at 12.5 in presence of AM 630 by Annexin V-FITC/propidium iodide double staining based flow cytometry relative to control; format: functional
[24] = test system: HOS; experiment: Antimigratory activity in human HOS cells at 5 uM after 6 to 10 hrs by wound-healing assay; format: functional, cell-based; how it was run: as §1
[25] = test system: MG-63; experiment: Antimigratory activity in human MG63 cells at 5 uM measured after 10 hrs by wound-healing assay; format: functional, cell-based; how it was run: as §1
[26] = test system: MG-63; experiment: Antimigratory activity in human MG63 cells at 5 uM measured after 6 hrs by wound-healing assay; format: functional, cell-based; how it was run: as §1

Sequence of Cannabinoid receptor 1 (P21554 whole entry): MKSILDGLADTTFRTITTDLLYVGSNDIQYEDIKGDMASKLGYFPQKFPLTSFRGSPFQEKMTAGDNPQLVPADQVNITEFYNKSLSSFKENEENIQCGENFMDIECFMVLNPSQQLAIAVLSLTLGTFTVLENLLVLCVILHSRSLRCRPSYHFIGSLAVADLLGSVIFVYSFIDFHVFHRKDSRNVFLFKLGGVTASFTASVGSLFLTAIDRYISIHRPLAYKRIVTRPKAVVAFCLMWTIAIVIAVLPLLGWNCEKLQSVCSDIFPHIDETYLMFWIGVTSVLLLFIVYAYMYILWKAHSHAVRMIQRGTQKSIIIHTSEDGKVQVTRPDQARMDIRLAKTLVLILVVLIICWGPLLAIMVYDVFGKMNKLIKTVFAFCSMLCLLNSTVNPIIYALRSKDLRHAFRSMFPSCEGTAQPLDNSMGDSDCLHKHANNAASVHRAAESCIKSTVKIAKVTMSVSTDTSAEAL
Sequence of Cannabinoid receptor 2 (P34972 whole entry): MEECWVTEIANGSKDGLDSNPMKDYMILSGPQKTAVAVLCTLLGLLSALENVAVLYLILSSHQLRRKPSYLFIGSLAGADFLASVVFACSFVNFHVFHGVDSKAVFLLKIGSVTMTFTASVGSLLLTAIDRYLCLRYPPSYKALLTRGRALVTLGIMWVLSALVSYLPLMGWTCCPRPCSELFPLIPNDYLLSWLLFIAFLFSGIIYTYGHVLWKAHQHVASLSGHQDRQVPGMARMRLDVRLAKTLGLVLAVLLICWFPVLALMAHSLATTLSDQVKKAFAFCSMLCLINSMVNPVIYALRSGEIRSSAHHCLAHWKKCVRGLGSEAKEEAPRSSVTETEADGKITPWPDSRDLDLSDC

| Structure (SMILES) | Activity [1] | Activity [2] | Activity [3] | Drug metabolism [4] | Activity [5] | Activity [6] | Activity [7] | Activity [8] | Activity [9] | Activity [10] | Activity [11] | Activity [12] | Activity [13] | Activity [14] | Activity [15] | Activity [16] | Activity [17] | Activity [18] | Activity [22] | Activity [23] | other results |
| --- | --- | --- | --- | --- | --- | --- | --- | --- | --- | --- | --- | --- | --- | --- | --- | --- | --- | --- | --- | --- | --- |
| CC/C=C\C/C=C\C/C=C\CC1OC1C/C=C\C/C=C\CCC(=O)NC(C)CO (configuration not stated) | 18.8% | 17.5% | 20.2% | 0.99 pmol/min | 50.1% | 41.8% | 8.1% | 55.8% | 24.3% | 20% | 76.7% | 10.8% | 12.5% | Active | Non-Toxic | – | – | – | – | – | – |
| CC/C=C\C/C=C\C/C=C\CC1OC1C/C=C\C/C=C\CCC(=O)NC1CC1 (configuration not stated) | 21.3% | 17.1% | 27.2% | 5.17 pmol/min | 54.2% | 22.9% | 22.9% | 54.4% | 30.5% | 15.1% | 59.6% | 23.1% | 16.9% | Active | Non-Toxic | – | – | – | – | – | – |
| CCC1OC1C/C=C\C/C=C\C/C=C\C/C=C\C/C=C\CCC(=O)NCCO (configuration not stated) | – | – | – | – | – | – | – | – | – | – | – | – | – | – | – | inactive | Active | – | – | – | – |
| CC/C=C\C/C=C\C/C=C\CC1OC1C/C=C\C/C=C\CCC(=O)NCCO (configuration not stated) | 17.92% | 26.6% | 31.1% | 30 pmol/min | 50.7% | 28.9% | 21.1% | 67.2% | 20.3% | 12.4% | 67.7% | 17.9% | 14.4% | Active | Non-Toxic | Active | Active | Active | 7.44% | 10.9% | Activity [19]: inactive; EC50 [20]: 0.43 nM; EC50 [21]: 22.5 nM |
| CC/C=C\C/C=C\C/C=C\C/C=C\CC1OC1C/C=C\CCC(=O)NCCO (configuration not stated) | 8.75% | 16.4% | 17.1% | – | – | – | – | – | – | – | – | – | – | – | – | Active | Active | inactive | 14.6% | 10.1% | Activity [24]: inactive; Activity [25]: Active |
| CC/C=C\CC1OC1C/C=C\C/C=C\C/C=C\C/C=C\CCC(=O)NCCO (configuration not stated) | – | – | – | – | – | – | – | – | – | – | – | – | – | – | – | inactive | Active | – | – | – | – |
| CC/C=C\C/C=C\CC1OC1C/C=C\C/C=C\C/C=C\CCC(=O)NCCO (configuration not stated) | 9.95% | 16.9% | 19.6% | – | – | – | – | – | – | – | – | – | – | – | – | Active | Active | inactive | 13.03% | 9.2% | Activity [24]: inactive; Activity [25]: Active; Activity [26]: inactive |
| CC/C=C\C/C=C\C/C=C\CC1OC1C/C=C\C/C=C\CCC(=O)NCCCO (configuration not stated) | 25.7% | 15.2% | 17.1% | – | 52.2% | 24% | 23.7% | 62.2% | 20.7% | 17.1% | 63.5% | 19% | 17.5% | Active | Non-Toxic | – | – | – | – | – | – |
